The values that follow come from ChEMBL document CHEMBL1240449, “Tricyclononene carboxamide derivatives as novel anti-HIV-1 agents” (Eur J Med Chem, 2010).

A short description of data set [1]: Cytotoxicity against human CEMx174 5.25M7 cells after 4 days by XTT assay. Format: cell-based. The procedure, abridged:
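Graded compound concentrations added to an equal volume of CEMx174 5.25M7 cells (5 × 10⁵/mL) and incubated 4 days at 37 °C. XTT (1 mg/mL) containing 0.02 mM PMS was added and absorbance read at 450 nm after 4 h. CC50 by CalcuSyn.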
A general note: Tetrazolium assays rely on reduction of a dye to a coloured formazan, in cell work by metabolically active cells.

Data set [2] deals with Human immunodeficiency virus 1. Kind of data set: Antiviral activity against R5 tropic HIV1 BaL infected in human CEMx174 5.25M7 cells after 3 days by luciferase assay. To be noted: Human immunodeficiency virus 1, BaL, CEMx174 5.25M7, 72 h. Type of data set: functional, organism-based. The procedure, abridged:
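Compound at graded concentrations, in triplicate, preincubated with an equal volume of HIV-1 Bal (MOI 0.01) at 37 °C for 30 min. CEMx174 5.25M7 cells (5 × 10⁵/mL; CD4+, CXCR4+, CCR5+) were then added. After overnight culture the medium was replaced. On day 3 the cells were lysed and luciferase activity read. IC50 from percent inhibition by CalcuSyn.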

Data set [3] can be described thus: Selectivity index, CC50 for human CEMx174 5.25M7 cells to IC50 for R5 tropic HIV1 BaL. Type of data set: functional. The procedure, abridged: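 Ratio of CC50 (XTT, CEMx174 5.25M7 cells, 4 days) to IC50 (HIV-1 Bal luciferase infection assay, day 3) in the same cell line.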
Another data set has as its target Protease (Human immunodeficiency virus 1, UniProt Q9YQ12). Kind of data set: Inhibition of HIV1 recombinant protease. The procedure, abridged:
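Recombinant HIV-1 protease, purified, in 0.1 mol/L sodium acetate pH 5.0 with 0.9 mol/L NaCl, 1 mmol/L DTT, 1 mmol/L EDTA and a fluorescent peptide substrate. Graded compound concentrations were preincubated in this buffer for 20 min at 37 °C, then enzyme was added to start the reaction. Percent inhibition and IC50 were calculated.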

Data set [4] deals with Human immunodeficiency virus type 1 reverse transcriptase (Human immunodeficiency virus 1, UniProt Q72547). Kind of data set: Inhibition of HIV1 reverse transcriptase after 1 hr by ELISA. Background: In an ELISA, binding on a coated surface is turned into a signal by an enzyme label.
Data set [5] has as its target Human immunodeficiency virus type 1 integrase (Human immunodeficiency virus 1, UniProt Q7ZJM1). Kind of data set: Inhibition of HIV1 integrase after 1 hr. The procedure, abridged: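 Integrase (F185K/C280S IN1-288, expressed in E. coli) assayed in wells coated with a donor DNA duplex substrate. Final read-out by alkaline phosphatase at 405 nm, after PBS-Tween washes and 1% BSA at 37 °C for 40 min. ABPS included as control. IC50 by CalcuSyn.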

SMILES strings stand for the structures. Where only a bound is given, the exact number is not on record here.

Protease, sequence (Q9YQ12 whole entry): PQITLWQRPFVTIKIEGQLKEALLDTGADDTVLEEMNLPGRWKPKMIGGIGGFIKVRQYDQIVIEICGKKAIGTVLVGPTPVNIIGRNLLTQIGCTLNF
Human immunodeficiency virus type 1 integrase, sequence (Q7ZJM1 whole entry): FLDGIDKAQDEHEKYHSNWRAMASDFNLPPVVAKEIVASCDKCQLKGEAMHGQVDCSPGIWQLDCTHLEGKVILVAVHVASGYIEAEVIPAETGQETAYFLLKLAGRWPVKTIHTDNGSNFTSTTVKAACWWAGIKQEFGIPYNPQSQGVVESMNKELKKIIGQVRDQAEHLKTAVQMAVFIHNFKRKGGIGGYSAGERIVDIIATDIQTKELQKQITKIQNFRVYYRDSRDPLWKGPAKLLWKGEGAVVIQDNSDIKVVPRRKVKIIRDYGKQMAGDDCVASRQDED

With `O=C1C2C3C=CC(C4CC34)C2C(=O)N1CCC(=O)n1cnc2ccccc21` (stereo not drawn), the CC50 (usually the concentration that lowers cell viability or growth by half) at 96 h in data set [1] was more than 221 µM. Moreover, the IC50 in data set [2] (read-out: IC50) was more than 221 µM.
`O=C(NN1C(=O)[C@@H]2C3C=CC(C4CC43)[C@@H]2C1=O)c1ccc(CN(Cc2ccccc2)c2ccccc2)cc1` (stereo partly drawn): the “Selectivity Index” value in data set [3] is 1.51. This molecule also came in with a CC50 at 96 h in data set [1] of 25.5 µM. Further, the IC50 in data set [2] (read-out: IC50) and in data set [2] (read-out: pIC50 (converted)) was 17.1 µM throughout.
In the case of `Cc1nc2ccccc2n1Cc1ccc(C(=O)NN2C(=O)[C@@H]3C4C=CC(C5CC54)[C@@H]3C2=O)cc1` (stereo partly drawn), the “Selectivity Index” value in data set [3] was found to be 0.61. Also, in data set [1], it took 1.02 µM to reach half-maximal cytotoxicity (CC50 at 96 h). In addition, the IC50 in data set [2] (read-out: IC50) and in data set [2] (read-out: pIC50 (converted)) was 1.68 µM throughout.
For `CN1CCN(Cc2ccc(C(=O)NN3C(=O)[C@@H]4C5C=CC(C6CC65)[C@@H]4C3=O)cc2)CC1` (stereo partly drawn), the IC50 in data set [2] (read-out: IC50) and in data set [2] (read-out: pIC50 (converted)) was 82.8 µM in each case.
`Cc1ccc(C)n1-c1ccc(C(=O)NN2C(=O)C3C4C=CC(C5CC45)C3C2=O)cc1` (stereo not drawn): the “Selectivity Index” value in data set [3] is reported as 0.45. Further, half-maximal cytotoxicity in data set [1] (CC50 at 96 h) was put at 3.54 µM. The IC50 in data set [2] (read-out: IC50) and in data set [2] (read-out: pIC50 (converted)) was 7.8 µM each time.
Regarding `Cc1nnc(C(C)C)n1-c1ccc(C(=O)NN2C(=O)C3C4C=CC(C5CC45)C3C2=O)cc1` (stereo not drawn), the CC50 at 96 h in data set [1] is more than 185 µM. Moreover, the IC50 in data set [2] (read-out: IC50) is more than 185 µM.
For `CCN(Cc1ccc(C(=O)NN2C(=O)[C@@H]3C4C=CC(C5CC54)[C@@H]3C2=O)cc1)c1ccccc1` (stereo partly drawn), the “Selectivity Index” value in data set [3] turned out to be 1. The molecule also displayed a CC50 at 96 h in data set [1] of 57 µM. Moreover, the figures for the IC50 in data set [2] (read-out: IC50) and in data set [2] (read-out: pIC50 (converted)) were 57.2 µM and 57.1 µM, respectively.
Turning to `O=C(NN1C(=O)[C@@H]2C3C=CC(C4CC43)[C@@H]2C1=O)c1ccc(CN2CCN(c3ccncc3)C2=O)cc1` (stereo partly drawn), in data set [1], the CC50 at 96 h was more than 165 µM. Moreover, the IC50 in data set [2] (read-out: IC50) was more than 165 µM.
On to `CC(C)CN(Cc1ccc(C(=O)NN2C(=O)[C@@H]3C4C=CC(C5CC54)[C@@H]3C2=O)cc1)c1ccccc1` (stereo partly drawn), for which the “Selectivity Index” value in data set [3] is listed as 2.48. In data set [1], this molecule had a CC50 at 96 h of 32.7 µM. Further, the IC50 in data set [2] (read-out: IC50) and in data set [2] (read-out: pIC50 (converted)) was 13.2 µM throughout.
As to `Cc1ccc(-c2ccc3c(c2)C=C(C(=O)Nc2ccc(C[N+](C)(C)C4CCOCC4)cc2)CCC3)cc1.[Cl-]`, the “Selectivity Index” value in data set [3] was 157.6. In data set [1], this molecule gave a CC50 at 96 h of 7.88 µM. The IC50 in data set [2] (read-out: IC50) was found to be 0.05 µM.
Regarding `O=C(NN1C(=O)[C@@H]2[C@@H]3C=C[C@@H]([C@H]4C[C@@H]34)[C@@H]2C1=O)c1ccc(C(F)(F)F)cc1` [TECOVIRIMAT], the IC50 in data set [2] (read-out: IC50) is more than 200 µM.
Regarding `O=C(Nc1ccccc1)c1ccc(CN2C(=O)C3C4C=CC(C5CC45)C3C2=O)cc1` (stereo not drawn), the “Selectivity Index” value in data set [3] was 7.72. This molecule yielded a CC50 at 96 h in data set [1] of 44 µM. The IC50 in data set [2] (read-out: IC50) and in data set [2] (read-out: pIC50 (converted)) was 5.7 µM throughout.
For the molecule `O=C(N[C@@H](Cc1ccccc1)C(=O)NN1C(=O)C2C3C=CC(C4CC34)C2C1=O)c1ccccc1` (stereo partly drawn), the IC50 in data set [2] (read-out: IC50) is 89.4 µM; in data set [2] (read-out: pIC50 (converted)), 89.3 µM.
Molecule `Cc1cccc(C)c1C(=O)N1CCC(C(=O)NN2C(=O)C3C4C=CC(C5CC45)C3C2=O)CC1` (stereo not drawn) came in with a CC50 at 96 h in data set [1] of more than 118 µM. Moreover, the IC50 in data set [2] (read-out: IC50) is more than 118 µM.
For `O=C(N[C@H](C(=O)NN1C(=O)C2C3C=CC(C4CC34)C2C1=O)c1ccccc1)c1ccccc1` (stereo partly drawn), in data set [3], the “Selectivity Index” value is recorded as more than 1.17. In data set [1], this molecule had a CC50 at 96 h of more than 181 µM. In addition, the IC50 in data set [2] (read-out: IC50) and in data set [2] (read-out: pIC50 (converted)) was 155 µM each time.
As for `CN(CCCN1C(=O)C2C3C=CC(C4CC34)C2C1=O)Cc1ccccc1` (stereo not drawn), the “Selectivity Index” value in data set [3] is 2.76. The molecule further registered a CC50 at 96 h in data set [1] of 84 µM. The IC50 in data set [2] (read-out: IC50) and in data set [2] (read-out: pIC50 (converted)) was 30.4 µM each time.
For the molecule `O=C(NN1C(=O)[C@@H]2C3C=CC(C4CC43)[C@@H]2C1=O)c1ccc(Cn2cnc3ccccc32)cc1` (stereo partly drawn), in data set [3], the “Selectivity Index” value is listed as 291.68. Moreover, the IC50 at Protease is more than 114 µM; in data set [4], more than 457 µM; in data set [5], more than 228 µM; in data set [2] (read-out: IC50), 0.41 µM; in data set [2] (read-out: pIC50 (converted)), 0.41 µM. In addition, the CC50 at 96 h in data set [1] turned out to be 120 µM.
With `O=C(NN1C(=O)[C@@H]2C3C=CC(C4CC43)[C@@H]2C1=O)c1ccc(CNc2cccc(Cl)c2)cc1` (stereo partly drawn), in data set [3], the “Selectivity Index” value is reported as 2.01. Moreover, in data set [1], the CC50 at 96 h came out at 27.8 µM. In addition, the IC50 in data set [2] (read-out: IC50) was 13.3 µM; in data set [2] (read-out: pIC50 (converted)), 13.2 µM.
The corresponding values for `O=C(NN1C(=O)[C@@H]2C3C=CC(C4CC43)[C@@H]2C1=O)c1ccc(COc2ccc(F)cc2)cc1` (stereo partly drawn) are 0.94, 29.7 µM, 31.4 µM and 31.5 µM.
